Shown are actives, neighbours in structure and some others; about 1.5% of the full set was active somewhere.
CXCR6 block: blocks human CXCR6 beta-arrestin recruitment | 360,000 compounds, 0.36% hits | O00574 | AID 602244 | CHO-K1 PathHunter CXCR6 beta-arrestin, luminescence | inhibition, % at 20 µM; in the data active means inhibition above about 34%, passing the limit was not always enough;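 further: antagonist mode with CXCL16 agonist at 10 nM final; 0% = 10 nM CXCL16 with DMSO and 100% = unstimulated wells without agonist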
APJ antag: antagonists of human APJ apelin receptor. P35414. CHO-K1 APJ beta-arrestin complementation, luminescence. inhibition, % at 20 µM. 330,000 compounds, 0.32% hits;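 active means inhibition above about 40% at 20 µM, limit read from the data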;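 further: cells challenged with 10 nM apelin-13 agonist together with compound; plate controls were apelin-13 plus DMSO wells for no effect and DMSO wells lacking apelin-13 for full effect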
Target sequence (P35414 whole entry, looked up): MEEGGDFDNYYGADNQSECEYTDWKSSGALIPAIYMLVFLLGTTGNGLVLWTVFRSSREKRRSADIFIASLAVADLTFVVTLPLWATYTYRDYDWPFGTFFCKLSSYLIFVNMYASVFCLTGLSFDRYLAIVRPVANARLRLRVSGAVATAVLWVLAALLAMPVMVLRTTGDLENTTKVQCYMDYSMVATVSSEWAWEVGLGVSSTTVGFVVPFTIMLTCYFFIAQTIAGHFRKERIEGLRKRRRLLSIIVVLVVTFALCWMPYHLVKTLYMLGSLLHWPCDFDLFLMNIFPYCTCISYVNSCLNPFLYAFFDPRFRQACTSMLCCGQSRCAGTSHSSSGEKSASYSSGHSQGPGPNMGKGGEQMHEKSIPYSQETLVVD
CCR6 antag: CCR6 (human) receptor antagonism | CHO-K1 CCR6 PathHunter beta-arrestin, luminescence, CCL20-stimulated | inhibition, % at 20 µM | 340,000 compounds, 0.49% hits | AID 493098;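 active means compounds whose inhibition of the agonist-driven luminescence signal at 20 µM reaches about 50%, limit read from the data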;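 further: cells stimulated with CCL20 at 14 nM final; plate controls were DMSO with CCL20 for no effect and DMSO without agonist for full effect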
APJ agonist: APJ receptor agonism; P35414; 330,000 compounds, 0.11% hits; activation, % at 20 µM; CHO-K1 APJ PathHunter beta-arrestin, luminescence; 0% DMSO wells, 100% apelin;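 active means activation more than six SD over the plate average, tested at 20 µM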;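 further: 0% = DMSO alone and 100% = apelin-13 at 10 nM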
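Test system: CHO-K1 APJ beta-arrestin complementation cell line | Compound: Single test compound dose, 20 µM final, 1% DMSO | Incubation: Compound 90 min 25 °C, reagent 1 h | Measured by: beta-gal luminescence | Read-out basis: APJ–arrestin association signal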
EBI2 antag: EBI2 (human) antagonism. AID 651636. P32249. inhibition, % at 5 µM. EBI2 beta-arrestin recruitment, luminescence, 7a,25-OHC stimulated. 360,000 compounds, 0.81% hits; in the data active means inhibition above about 38%;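 further: enzyme fragment complementation signal reports receptor beta-arrestin coupling in cells; 0% = agonist plus DMSO wells and 100% = wells without agonist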
Numbers without * were called inactive; / = not tested or not shown.

SMILES	CXCR6 block	APJ antag	CCR6 antag	APJ agonist	EBI2 antag
CN(C)S(=O)(=O)c1ccc(C(=O)Nc2ccc3c(c2)CCC3)cc1	9.0	8.4	7.0	-0.9	56.0*
Cc1ccc(NC(=O)c2sccc2C)nc1	9.2	0.7	-6.2	4.3	-5.9
Cc1nc2scc(-c3ccccc3)c2c(=O)n1N=C1C=CC(=O)C=C1	/	-0.8	99.2*	-0.8	/
O=C(O/N=C1\C(=O)N(c2ccccc2)c2ccccc21)C1CC1	-2.5	4.8	1.1	-2.5	-4.1
Cc1ccc(-c2csc3nc4c5ccccc5c(NCCCN(C)C)nn4c(=O)c23)cc1	0.8	13.6	21.1	11.2*	-6.9
COc1ccc(C(=O)CCNc2ccc(F)cc2)cc1	-10.0	-4.2	-9.9	2.1	10.8
O=C(NCc1ccc(N2CCCC2=O)cc1)c1ccc(F)cc1	0.5	4.2	2.5	-1.2	-3.4
Cc1cc(C)c[n+](-c2[nH]c(=O)sc2/C=N/N=C(\N)[S-])c1	5.0	-5.6	14.9	-4.2	-2.3
Cc1ccc(-n2sc3ccccc3c2=O)cc1S(=O)(=O)N1CCCCC1	20.0	-11.7	54.8*	2.1	43.2
O=C1C2C3C=CC(CO)(O3)C2C(=O)N1c1ccccc1-c1ccccc1 (stereo unspecified)	57.0*	16.5	101.5*	-4.1	-12.3
CCc1nc2ccc(C(=O)NCc3cccs3)cn2c1N(CC)Cc1cccc(Br)c1	16.3	/	/	/	18.1
O=C(NC(c1ccc(F)cc1)c1ccc2ccccc2n1)C1CCN(CCOc2ccc(F)cc2)CC1 (stereo unspecified)	12.2	/	/	/	39.2
O=C(O)c1cccc2c1/C(=N/Nc1ccc([N+](=O)[O-])cc1[N+](=O)[O-])c1ccccc1-2	23.9	14.8	52.6*	-4.7	19.2
C=CCNC(=O)COc1cc(C)ccc1C	-11.3	2.0	-1.9	-2.9	-6.3
O=C(NC(=S)Nc1ccccc1Cl)c1cncc(Br)c1	33.9	17.5	51.8*	-3.9	-4.3
COc1cc(NC(=S)Nc2cccc(Cl)c2Cl)c(OC)cc1Cl	2.2	3.7	16.1	-5.0	1.3
CCn1c(=S)sc2c(=O)n(CC(=O)Nc3cc(OC)ccc3OC)c(C)nc21	3.0	10.2	16.9	-2.9	8.6
COc1cccc(NC(=O)CSCc2n[nH]c(=O)[nH]2)c1	-5.5	-1.7	-4.1	-0.8	-12.3
C=CCn1c(C2CC2)n[nH]c1=S	-1.0	4.5	5.2	-1.4	-3.8
O=C(Nc1ccc2c(c1)OCCO2)C(CCc1ccccc1)N1CCN(c2ccc(F)cc2)CC1 (stereo unspecified)	4.5	/	/	/	6.8
O=C1CCC(C(=O)O)N1 (stereo unspecified)	-0.4	17.4	-2.1	-5.5	-12.1
Oc1[nH]c2ccc(Br)cc2c1N=NC(=S)N1CCOCC1	7.7	10.5	30.0	-9.7	41.9*
CCOC(=O)C1CCCN(C(=O)c2cc3cc(F)ccc3[nH]2)C1 (stereo unspecified)	-16.0	13.1	19.3	-2.8	-0.3
Cc1n[nH]c(C)c1Sc1ccccc1N=Cc1cc(Cl)cc([N+](=O)[O-])c1O	54.8*	22.8	44.5	-1.7	13.6
COC(=O)c1ccccc1C(=O)N1CCCC(CNC(=O)c2ccc(F)cc2)C1 (stereo unspecified)	-11.5	6.4	4.5	-4.9	-5.9
SMILES	CXCR6 block	APJ antag	CCR6 antag	APJ agonist	EBI2 antag
CCOCCCNC(=O)CN1N=C(c2ccc(C)cc2)CCC1=O	-1.0	1.3	20.1	-3.2	-5.6
CC(C)C[C@@H](CN=[N+]=[N-])N1CCN(Cc2ccccc2)CCC1=O	-4.5	-26.1	3.1	10.9	1.3
O=[N+]([O-])c1ccc(N=Cc2sc3ccccc3c2O)cc1	-7.5	1.2	51.6*	-2.5	1.7
CCc1ccc(NC(=O)CS(=O)CC(=O)Nc2ccc(N3CCOCC3)cc2)cc1 (stereo unspecified)	1.6	-8.3	3.1	-2.2	0.3
CC(CCC(C)C(C)(C)C)[C@@H]1CC[C@H]2C3C[C@H](OS(O)(=S)=S)[C@H]4C[C@H](OS(O)(=S)=S)[C@@H](OS(O)(=S)=S)C[C@]4(C)[C@H]3CC[C@]12C (stereo partly specified) (tested in a mixture with another compound)	20.3	10.3	57.3*	6.0	-12.0
COc1ccc(OC)c(Nc2nc3nonc3nc2N2CCCC(C)C2)c1 (stereo unspecified)	-3.4	11.5	6.0	2.6	5.0
COc1cc(N/N=C(\C)c2ccc(O)c(C)c2)nc(-c2ccccc2)n1	-20.7	-12.3	-14.4	-2.7	57.5*
COc1cc(/C=C2\COC/C(=C\c3cc(OC)c(OC)c(OC)c3)C2=O)cc(OC)c1OC	38.7*	/	55.3*	/	44.8*
CN(Cc1cccc(F)c1)C(=O)c1cccc(S(=O)(=O)N2CCN(Cc3ccccc3)CC2)c1	-14.8	0.7	1.4	-3.3	5.2
CC(C)C[C@H]1C(=O)N2CCC[C@H]2[C@]2(O)O[C@](NC(=O)[C@@H]3C=C4c5cccc6[nH]c(Br)c(c56)CC4N(C)C3)(C(C)C)C(=O)N12 (stereo partly specified)	3.5	0.3	10.7	4.9	89.3*
Cc1ccc(S(=O)(=O)/N=C2/C=C(Sc3ncn[nH]3)C(=O)c3ccccc32)cc1	81.2*	/	92.2*	/	-0.1
COc1ccc(NC(=S)NC(NC(=O)c2ccc(Cl)cc2Cl)C(Cl)(Cl)Cl)c([N+](=O)[O-])c1 (stereo unspecified)	33.3*	10.2	35.7	-4.5	6.9
O=C(Nc1ccc(-c2csc(Nc3cccc(C(F)(F)F)c3)n2)cc1)c1ccccc1	1.3	-12.7	-7.8	0.9	20.1
Cc1ccc(/C=C2\SC(=S)N(c3cccnc3)C2=O)cc1	-2.0	-15.1	3.2	-1.3	1.1
C/C=C/C1=CC(=O)C[C@H](c2ccc(Cl)cc2)C1	1.8	-0.6	13.7	-4.4	-1.7
Cc1ccc(Nc2c([N+](=O)[O-])ccc3c2=NC2(CCCCC2)N=3)cc1	4.7	-45.8	31.1	3.8	62.2*
CCN(CC)S(=O)(=O)c1ccc(N=Nc2cc(C)cc(Br)c2O)cc1	41.7*	29.7	57.8*	-6.8	26.1
CC(NNC(=S)N1CCN(c2ccccn2)CC1)c1nccc2ccccc12 (stereo unspecified)	25.9	/	64.2*	/	1.2
COc1cccc(/C=C/C(=O)NCc2ccc(S(N)(=O)=O)cc2)c1	3.9	13.8	-1.0	-5.3	17.0
O=C(NCc1ccc2c(c1)OCO2)C(=O)NCC1OCCCN1S(=O)(=O)c1ccc(F)cc1 (stereo unspecified)	-5.8	8.9	4.1	0.6	-3.1
CCC1=NN(C(=O)c2ccc(Cl)cc2)C(O)(c2ccc(C)cc2)C1 (stereo unspecified)	34.4	28.8	64.3*	0.8	-4.3
N=C1/C(=C/c2cccn2CCOc2ccccc2)C(=O)N=C2SC=C(c3ccccc3)N12	20.5	8.6	41.6	-2.1	41.0*
COC(=O)c1cc(=O)n(CCc2ccccc2F)c(=Nc2ccc(F)c(Cl)c2)s1	-0.1	11.9	17.4	4.8	68.8*
COc1ccc(/C(C)=N/NC(=O)CNC(=O)c2ccncc2)c(OC)c1	-4.2	-18.0	8.9	-5.7	11.3
CC(C)Cc1nc2oc3c(N4CCN(CCO)CC4)ncnc3c2c2c1CCCC2	5.4	-1.2	17.1	-4.3	51.2*
CCOC(=O)CN1C(=O)CC(c2ccccc2)C1=O (stereo unspecified)	-5.6	12.3	6.5	-2.5	7.9
O=C(Cn1ncc(Cl)c(Cl)c1=O)N1CCc2ccccc21	16.7	/	17.2	/	43.2*

Screening results (PubChem)
